Screening data: PubChem BioAssay, The Scripps Research Institute Molecular Screening Center
M4 PAM = CHRM4 positive allosteric modulation; AID 624126; CHO-K1 hM4/Gqi5, Fluo-8 calcium fluorescence, ACh EC20; 0% = ACh EC20, 100% = maximal ACh; P08173; activation, % at 3 µM; 360,000 tested, 0.4% active;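 active = activation above its plate's cutoff, the mean activation of sample wells plus 3 SD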
M5 ag = CHRM5 agonism in calcium assay | P08912 | CHO-K1 hM5 cells, Fluo-8 calcium fluorescence; 0% DMSO wells, 100% maximal acetylcholine response | activation, % at 3 µM | 360,000 tested, 0.19% active | AID 624037;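 active = activation above the run's mean over test compounds plus 3 SD, cut at about 23% in these data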;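 also: signal is peak over basal fluorescence ratio across the kinetic read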
Target sequence (P08912 whole entry, looked up): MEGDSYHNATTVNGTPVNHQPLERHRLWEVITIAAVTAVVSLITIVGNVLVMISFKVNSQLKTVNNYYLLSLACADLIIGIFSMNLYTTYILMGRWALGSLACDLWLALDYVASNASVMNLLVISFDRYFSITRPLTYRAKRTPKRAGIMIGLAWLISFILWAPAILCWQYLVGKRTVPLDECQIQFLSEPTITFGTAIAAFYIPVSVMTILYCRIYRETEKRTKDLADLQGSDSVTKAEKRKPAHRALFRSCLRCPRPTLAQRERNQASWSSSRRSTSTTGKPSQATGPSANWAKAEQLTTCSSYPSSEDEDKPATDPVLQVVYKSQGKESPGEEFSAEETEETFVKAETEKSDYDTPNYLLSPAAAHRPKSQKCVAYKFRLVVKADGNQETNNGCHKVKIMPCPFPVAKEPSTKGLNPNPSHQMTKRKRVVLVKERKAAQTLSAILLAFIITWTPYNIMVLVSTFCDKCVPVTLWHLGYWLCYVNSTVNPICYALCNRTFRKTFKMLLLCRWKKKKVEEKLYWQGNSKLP
CHRM4 antagonist = antagonists of human muscarinic M4 receptor (CHRM4); P08173; CHO-hM4 cells, ACh EC80, Fluo-8 calcium fluorescence; inhibition, % at 3 µM; 360,000 tested, 0.73% active;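 active = inhibition above its plate's cutoff, the mean inhibition of sample wells plus 3 SD, cut at about 27% in these data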;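 also: 0% = acetylcholine EC80 with DMSO and 100% = DMSO without agonist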
M4 ag = CHRM4 agonism in calcium assay; P08173; CHO-K1 hM4/Gqi5, Fluo-8 calcium fluorescence; vehicle 0%, full acetylcholine response 100%; activation, % at 3 µM; 360,000 tested, 0.14% active;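 active = activation above the run mean over all test wells plus 3 SD, cut at about 32% in these data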;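 also: peak over basal fluorescence ratio per well then scaled between controls; 0% = DMSO wells and 100% = acetylcholine at EC100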
CHRM5 antagonist = antagonists of human muscarinic M5 receptor (CHRM5). P08912. CHO-hM5 cells, Fluo-8 calcium fluorescence, ACh EC80. inhibition, % at 3 µM. 360,000 tested, 0.59% active;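 active = inhibition above a per-plate cutoff, the mean of that plate's test compounds plus 3 SD, cut at about 27% in these data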;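 also: 0% = acetylcholine EC80 with DMSO and 100% = DMSO without agonist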
CHRM5 PAM = potentiates acetylcholine response at human M5 receptor. P08912. CHO-K1 hM5, Fluo-8 calcium, ACh EC20 PAM; 0% = ACh EC20, 100% = ACh EC100. activation, % at 3 µM. 360,000 tested, 0.3% active. AID 624038;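 active = activation above the run cutoff, the mean activation of all test compounds plus 3 SD, cut at about 18% in these data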
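Test system: CHO-K1 hM5 cells / Doses: single-point, 3 µM nominal / Times: Post-acetylcholine fluorescence recording 140 s / Technique: Fluo-8 calcium fluorescence / Measure: Max/basal fluorescence ratio as % of EC20–EC100 ACh window / Benchmarks: low control EC20 acetylcholine (0%), high control EC100 acetylcholine (100%) / Replicates: one well per compound, no replicates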
* hit, by the source's call; ! = repeats disagree. The list is not random: actives were taken first. Their share in the collection is about 1.9%.

SMILES	M4 PAM	M5 ag	CHRM4 antagonist	M4 ag	CHRM5 antagonist	CHRM5 PAM
CC1(c2ccc(OC(F)F)cc2)NC(=O)N(CC(=O)Nc2ccccc2)C1=O (centres undefined)	-14	44*	17	67*	16	-4
CNC(=O)c1c(NC(=O)C2=COCCO2)sc2c1CCN(C(=O)OC)C2	9	-4	-4	1	-1	11
CC1(c2ccc(OC(F)F)cc2)NC(=O)N(CC(=O)Nc2ccc(S(N)(=O)=O)cc2)C1=O (centres undefined)	-9	-1	4	0	1	-7
CCCC(=O)Nc1ccc(OCC(O)CNC(C)C)c(C(C)=O)c1 (centres undefined)	-18	-1	100*	2	10	-18
Cc1ccc(CN2CCC(CNC(=O)C3CCCN(c4ncnc5c4nc4n5CCCCC4)C3)CC2)cc1 (centres undefined)	-26	-12	38*	1	2	-2
c1ccc(Nc2ccc3c4c(cccc24)CC3)cc1	-19	27*	33*	27	37*	-10
Cc1ccccc1-c1nc(NCCN(C)C)nc2ccsc12	-13	-4	56*	1	56*	-20
CC(=O)Nc1ccc(C(=O)NCC2(N3CCCCC3)CCCCC2)cc1	0	-8	6	0	6	-1
CC1=CC(C)(C)N(C(=O)CNC2CCCC2)c2cc(C)ccc21	-27	-15	49*	0	37*	-31
Cc1cccn2c(CNCC3OCCc4ccccc43)c(C(=O)N3CCCCC3)nc12 (centres undefined)	-10	4	7	7	7	-9
Cc1noc(NS(=O)(=O)c2ccc(NC(=O)C(CC(C)C)N3C(=O)c4ccccc4C3=O)cc2)c1C (centres undefined)	13	-15	-2	0	-2	16
COc1cccc(CN2CC(C(=O)NCCOc3ccccc3)CCC2=O)c1 (centres undefined)	-3	-5	3	2	29*	-13
O=C(C(Cc1ccccc1)n1cccc1)N1CCN(c2ccccc2)CC1 (centres undefined)	1	0	-13	7	-3	-1
COCCNc1ncnc2c1cnn2-c1ccc(Cl)cc1	13	2	28*	6	19	-4
O=C(NCc1ccncc1)Nc1cccc(Cl)c1	1	-7	-7	1	-5	2
O=C(NCc1ccccn1)c1ccc(=O)oc1	31*	1	10	1	-3	1
CC(C)CN(C(=O)COC(=O)CCCc1c[nH]c2ccccc12)c1c(N)n(Cc2ccccc2)c(=O)[nH]c1=O	-2	-2	7	1	29*	-6
COc1ccc2c(c1OC)C(=O)N1C2SC[C@H]1C(=O)NC1CCCCC1 (some centres undefined)	2	38*	-19	0	5	-18
CCOc1ccccc1C(=O)NC(C(=O)NCCc1ccccn1)C(C)C (centres undefined)	1	1	-6	2	10	-1
FC(F)(F)c1cc(Cl)c2nc(-c3ccco3)c(Cc3ccccc3C(F)(F)F)n2c1	-9	4	45*	4	2	5
Cc1[nH]c2ccccc2c1C(=O)COc1ccccc1F	-4	-3	-8	5	2	-8
CCOC(=O)c1c(NC(=O)COC(=O)Cn2cnc3c2c(=O)n(C)c(=O)n3C)sc(C)c1CC	24*	1	-5	3	6	-9
O=C(Cc1ccccc1)N/N=C/c1cc(Br)c(Br)o1	28*	1	-9	-1	5	-7
COc1ccc(-n2ncc3c(SCC(=O)N4CCN(c5ccccc5OC)CC4)ncnc32)cc1	-1	3	-1	1	-1	-2
CC(=O)Nc1nc(-c2cccc3ccccc23)cs1	-6	-5	-10	-1	-17	15
SMILES	M4 PAM	M5 ag	CHRM4 antagonist	M4 ag	CHRM5 antagonist	CHRM5 PAM
O=C(NCCN1CCCC1)c1ccc(Cn2c(=S)[nH]c3cc4c(cc3c2=O)OCO4)cc1	-8	28*	-6	1	12	-15
COc1ccccc1N1CCN(C2CCCN(Cc3cc(F)cc(F)c3)C2)CC1 (centres undefined)	-10	-5	-4	1	0	2
CCOC(=O)N1CCC(NC2CCCCCCC2)CC1	-26	-8	47*	1	5	-4
COc1ccc2c(c1)Cc1sc(NC(=O)c3ccccc3)nc1-2	18*	5	-8	5	3	4
O=c1cc(O)c2c(=O)[nH]c(=O)n(-c3ccccc3)c2[nH]1	16*	-5	8	2	5	-3
C=C(C)C(=O)OCC(O)COc1ccc(C(C)(C)c2ccc(OCC(O)COC(=O)C(=C)C)cc2)cc1 (centres undefined)	-14	12	32*	26	27*	-17
O=C(CN1C(=O)NC2(CCCCC2)C1=O)Oc1ccc2c(C(F)(F)F)cc(=O)oc2c1	1	4	2	4	9	-4
O=C(O)CCN1C(=O)C2C3C=CC(C3)C2C1=O (centres undefined)	-3	-1	9	0	-2	1
NC(c1csc(NC(=O)Nc2ccccc2)n1)C1CCCCC1 (centres undefined)	2	3	-1	10	4	-4
O=C(NCCCN1CCOCC1)c1ccc2nc(Cc3cccc(Cl)c3)oc2c1	-1	-6	-5	2	6	-4
CCN(CC)CCCN(C(=O)c1cccs1)c1nc(-c2ccc(OC)cc2)cs1	-21	-6	20	5	9	-17
Cc1ncsc1CCOC(=O)C1C2CC3CC(C2)CC1C3 (centres undefined)	-8	-2	4	4	2	-2
CC(C)C[C@H]1CN=C(N(C)C)N1CCc1cccc(F)c1	-4	-12	10	2	0	0
COc1ccccc1NS(=O)(=O)c1cccc(C(=O)NCC(c2ccccc2OC)N2CCCC2)c1 (centres undefined)	-10	-11	3	1	7	-24
COc1ccc(CCNC(=S)NC(=O)c2cccc([N+](=O)[O-])c2)cc1OC	5	1	-4	3	-3	-5
Cc1ccc(S(=O)(=O)Oc2ccc(C)cc2/C=N/N=C2\NC(=O)C(C)S2)cc1 (centres undefined)	3	-9	7	0	-14	18*
CCN(CC)c1ccc(/C=N/Nc2nn[nH]n2)cc1	0	2	-5	0	-11	19*
COc1ccc(CNC(=O)COC(=O)c2ccc(S(=O)(=O)N3CCOCC3)cc2)cc1	-4	2	3	2	-9	12
